Columns and labels:
[1] = target: T1, Leucine-rich repeat serine/threonine-protein kinase 2 (Homo sapiens, UniProt Q5S007, G2019S); assay: Inhibition of recombinant human GST20 tagged truncated LRRK2 G2019S mutant assessed as substrate phosphorylation preincubated for 15 mins followed by substrate addition and measured after 90 mins using fluorescein-labeled LRRK2tide as substrate in presence of ATP by TR-FRET based Lanthascreen kinase activity assay
In short: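 Enzyme 1.25 nM in 50 mM Tris pH 8.5, 10 mM MgCl2, 0.01% Brij-35, 1 mM EGTA, 2 mM DTT, 0.05 mM orthovanadate. Compound (top 9.99 µM in DMSO, ten-point serial dilution) preincubated 15 min at RT. […] Stopped with EDTA plus 2 nM Tb anti-pERM, 1 h RT. 520/495 nm ratio read. IC50 from 4-parameter logistic fit, mean of several runs.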

[2] = target: T1, Leucine-rich repeat serine/threonine-protein kinase 2; assay: Inhibition of human LRRK2 G2019S mutant expressed in human SH-SY5Y cells assessed as inhibition of tetracycline induced LRRK2 phosphorylation at Ser935 residue incubated for 90 mins by MSD assay; assay type: cell-based
In short: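 SH-SY5Y neuroblastoma cells carrying LRRK2 G2019S, grown in DMEM/F-12 with GlutaMax, 10% Tet-free FBS, nonessential amino acids and pen-strep at 37 °C, 5% CO2. Expression induced with Tet (2 µg/ml) 48-72 h before treatment. Compound exposure 90 min. Lysates captured on anti-LRRK2-coated MSD plates, probed for pSer935 or total LRRK2 with Sulfo-Tag read-out. IC50 from standard 4P fit of % inhibition.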

[3] = target: Dual specificity protein kinase CLK2 (Homo sapiens, UniProt P49760); assay: Inhibition of CLK2 (unknown origin) assessed as substrate phosphorylation using coumarin and fluorescein-labeled peptide as substrate incubated for 1 hr by Z'-LYTE kinase assay
Dual specificity protein kinase CLK2, sequence (P49760 whole entry): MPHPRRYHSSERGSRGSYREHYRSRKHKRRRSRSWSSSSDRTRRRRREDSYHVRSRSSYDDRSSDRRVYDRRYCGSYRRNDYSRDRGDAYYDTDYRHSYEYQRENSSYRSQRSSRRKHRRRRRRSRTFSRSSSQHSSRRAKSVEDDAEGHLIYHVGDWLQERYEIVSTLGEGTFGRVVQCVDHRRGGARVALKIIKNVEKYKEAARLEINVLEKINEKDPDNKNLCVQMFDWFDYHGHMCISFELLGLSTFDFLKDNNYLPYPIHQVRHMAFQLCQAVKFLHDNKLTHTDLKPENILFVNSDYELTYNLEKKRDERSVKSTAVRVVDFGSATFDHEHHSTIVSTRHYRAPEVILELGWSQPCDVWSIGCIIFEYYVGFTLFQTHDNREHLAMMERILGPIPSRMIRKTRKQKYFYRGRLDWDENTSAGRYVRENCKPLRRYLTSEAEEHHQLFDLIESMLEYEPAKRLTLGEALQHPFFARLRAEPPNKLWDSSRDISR
In short: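 CLK2 Z'-LYTE coupled-enzyme kit format, 10-point titration from DMSO; enzyme, substrate and compound reacted 1 h at ambient temperature; after development solution, read at excitation 400 nm; activity from coumarin 445 nm/fluorescein 520 nm emission ratio.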

Homo sapiens [4] = organism: Homo sapiens; assay: Selectivity ratio, ratio of IC50 for inhibition of CLK2 (unknown origin) to IC50 for inhibition of recombinant human GST20 tagged truncated LRRK2 G2019S mutant
[5] = tested on: P-gp (rat Mdr1a) (Homo sapiens); assay: Substrate activity at P-gp (unknown origin) expressed in LLC-PK1 cells transfected with rat Mdr1a assessed as apparent permeability at 0.1 uM incubated for 3 hrs by LC-MSMS analysis; assay type: ADME, cell-based
[6] = Plasma clearance in po dosed CD rat measured after 120 mins by LC-MS/MS analysis; assay type: ADME, organism-based
[7] = Intrinsic clearance in po dosed CD rat measured after 120 mins by LC-MS/MS analysis; assay type: ADME, organism-based; details: in vivo, 2 h
[8] = MRT in po dosed CD rat measured after 120 mins by LC-MS/MS analysis; assay type: ADME, organism-based; details: in vivo
[9] = Oral bioavailability in CD rat measured after 120 mins by LC-MS/MS analysis; assay type: ADME, organism-based; details: in vivo
[10] = Plasma clearance in po dosed Beagle dog and measured upto 24 hrs by LC-MS/MS analysis; assay type: ADME, organism-based, Canis lupus familiaris
[11] = Intrinsic clearance in po dosed Beagle dog and measured upto 24 hrs by LC-MS/MS analysis; assay type: ADME, organism-based, Canis lupus familiaris; details: in vivo
[12] = MRT in po dosed Beagle dog and measured upto 24 hrs by LC-MS/MS analysis; assay type: ADME, organism-based, Canis lupus familiaris; details: in vivo
[13] = Oral bioavailability in Beagle dog and measured upto 24 hrs by LC-MS/MS analysis; assay type: ADME, organism-based, Canis lupus familiaris; details: in vivo
[14] = Mutagenicity in Salmonella typhimurium TA1535 at 30 to 5000 ug in presence of S9 metabolic activation system for 48 hrs by ames test; assay type: toxicity, Salmonella enterica subsp. enterica serovar Typhimurium; details: in vitro, dose 30-5000 µg
In short: (§1)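 Plate incorporation Ames test with S9 from phenobarbital/beta-naphthoflavone-induced male Wistar Han rat liver; 30, 100, 300, 1000, 3000, 5000 µg/plate; triplicate minimal glucose agar plates with trace histidine; 48 h at 37 °C; positive if 2-fold revertant increase over vehicle with dose relation.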

[15] = Mutagenicity in Salmonella typhimurium TA98 at 30 to 5000 ug in presence of S9 metabolic activation system for 48 hrs by ames test; assay type: toxicity, Salmonella enterica subsp. enterica serovar Typhimurium; details: dose 30-5000 µg; in short: as §1
[16] = Mutagenicity in Salmonella typhimurium TA100 at 30 to 5000 ug in presence of S9 metabolic activation system for 48 hrs by ames test; assay type: toxicity, Salmonella enterica subsp. enterica serovar Typhimurium; details: dose 30-5000 µg; in short: as §1
[17] = target: Voltage-gated inwardly rectifying potassium channel KCNH2 (Homo sapiens, UniProt Q12809); assay: Inhibition of human ERG tail current in cells at -80 mV holding potential by PatchXpress automated patch clamp assay; assay type: toxicity
[18] = target: Sodium channel protein type 5 subunit alpha (Homo sapiens, UniProt Q14524); assay: Inhibition of human NaV1.5 expressed in HEK293 by PatchXpress automated patch clamp assay; assay type: cell-based
Sodium channel protein type 5 subunit alpha, sequence (Q14524 whole entry): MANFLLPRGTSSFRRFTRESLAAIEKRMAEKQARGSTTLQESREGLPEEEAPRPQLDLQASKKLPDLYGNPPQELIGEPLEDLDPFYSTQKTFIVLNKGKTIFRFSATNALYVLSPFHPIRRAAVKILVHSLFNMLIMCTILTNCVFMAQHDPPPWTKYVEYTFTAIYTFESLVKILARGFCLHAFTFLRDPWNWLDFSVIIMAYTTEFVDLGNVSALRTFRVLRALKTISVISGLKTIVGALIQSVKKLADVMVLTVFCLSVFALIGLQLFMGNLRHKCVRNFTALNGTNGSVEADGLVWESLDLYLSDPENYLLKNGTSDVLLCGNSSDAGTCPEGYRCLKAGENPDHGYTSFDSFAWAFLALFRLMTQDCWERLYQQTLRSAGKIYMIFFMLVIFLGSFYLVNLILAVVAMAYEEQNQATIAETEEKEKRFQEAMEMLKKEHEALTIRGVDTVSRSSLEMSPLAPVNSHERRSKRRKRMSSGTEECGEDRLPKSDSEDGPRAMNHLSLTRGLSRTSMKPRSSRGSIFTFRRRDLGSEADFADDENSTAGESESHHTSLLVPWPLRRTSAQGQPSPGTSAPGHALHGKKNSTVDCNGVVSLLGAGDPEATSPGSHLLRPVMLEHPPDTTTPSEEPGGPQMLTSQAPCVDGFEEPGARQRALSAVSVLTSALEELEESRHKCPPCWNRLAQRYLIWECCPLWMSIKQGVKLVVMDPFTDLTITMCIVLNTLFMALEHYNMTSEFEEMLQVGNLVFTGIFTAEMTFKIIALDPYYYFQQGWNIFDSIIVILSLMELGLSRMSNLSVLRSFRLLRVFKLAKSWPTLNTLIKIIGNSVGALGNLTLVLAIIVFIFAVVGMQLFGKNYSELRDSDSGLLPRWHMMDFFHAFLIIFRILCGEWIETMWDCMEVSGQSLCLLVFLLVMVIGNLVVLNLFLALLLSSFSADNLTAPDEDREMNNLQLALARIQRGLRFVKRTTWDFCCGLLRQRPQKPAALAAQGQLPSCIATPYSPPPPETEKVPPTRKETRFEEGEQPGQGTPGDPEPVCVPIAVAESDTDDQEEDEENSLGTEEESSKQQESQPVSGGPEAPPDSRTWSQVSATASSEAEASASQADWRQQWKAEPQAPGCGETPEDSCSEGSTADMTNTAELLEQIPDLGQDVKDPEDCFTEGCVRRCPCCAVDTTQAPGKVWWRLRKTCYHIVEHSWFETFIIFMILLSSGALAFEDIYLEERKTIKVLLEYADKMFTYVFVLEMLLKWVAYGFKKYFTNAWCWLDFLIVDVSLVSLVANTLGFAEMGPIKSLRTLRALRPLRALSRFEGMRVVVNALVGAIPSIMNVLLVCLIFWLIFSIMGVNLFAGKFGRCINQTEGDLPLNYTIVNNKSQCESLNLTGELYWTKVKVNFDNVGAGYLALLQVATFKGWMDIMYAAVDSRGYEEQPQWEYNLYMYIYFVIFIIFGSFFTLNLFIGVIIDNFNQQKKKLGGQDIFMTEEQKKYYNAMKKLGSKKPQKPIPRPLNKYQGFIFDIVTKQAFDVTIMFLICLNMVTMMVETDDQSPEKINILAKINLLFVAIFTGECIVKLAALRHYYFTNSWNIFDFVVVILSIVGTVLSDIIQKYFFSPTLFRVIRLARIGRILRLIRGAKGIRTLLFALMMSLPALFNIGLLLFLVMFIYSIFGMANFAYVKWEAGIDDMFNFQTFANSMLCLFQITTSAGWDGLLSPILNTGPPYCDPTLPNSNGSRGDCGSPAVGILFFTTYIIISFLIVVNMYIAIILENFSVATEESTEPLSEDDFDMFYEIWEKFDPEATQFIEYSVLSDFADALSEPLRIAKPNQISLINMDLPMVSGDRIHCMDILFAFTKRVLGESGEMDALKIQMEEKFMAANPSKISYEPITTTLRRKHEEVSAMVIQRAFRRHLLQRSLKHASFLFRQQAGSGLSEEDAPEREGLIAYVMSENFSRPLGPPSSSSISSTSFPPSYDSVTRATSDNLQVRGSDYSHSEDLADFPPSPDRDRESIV

[19] = Inhibition of calcium channel (unknown origin); set-up: species or system Homo sapiens
Homo sapiens [20] = organism: Homo sapiens; assay: Selectivity of inhibition of human LRRK2 to human MINK1
Homo sapiens [21] = organism: Homo sapiens; assay: Selectivity of inhibition of human LRRK2 to human CLK2
Homo sapiens [22] = organism: Homo sapiens; assay: Selectivity of inhibition of human LRRK2 to human IRAK4
[23] = target: T2, Adenosine receptor A1 (Homo sapiens) (UniProt P30542); assay: Inhibition of human adenosine A1 receptor at 10 uM by radioligand binding assay
T2 sequence (whole entry): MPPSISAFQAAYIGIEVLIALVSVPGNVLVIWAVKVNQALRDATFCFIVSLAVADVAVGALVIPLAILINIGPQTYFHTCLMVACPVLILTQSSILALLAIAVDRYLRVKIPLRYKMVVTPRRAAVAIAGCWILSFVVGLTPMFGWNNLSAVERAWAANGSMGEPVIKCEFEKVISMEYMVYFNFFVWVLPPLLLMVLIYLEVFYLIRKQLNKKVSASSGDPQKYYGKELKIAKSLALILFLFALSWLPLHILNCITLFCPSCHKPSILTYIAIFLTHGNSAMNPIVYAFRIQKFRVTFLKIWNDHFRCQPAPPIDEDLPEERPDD
In short: (§2)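 Single-concentration radioligand binding screen (Eurofins Panlabs); IC50 by non-linear least-squares regression; Ki via Cheng-Prusoff from observed IC50, radioligand concentration and historical KD; Hill coefficient reported.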

[24] = target: Adenosine receptor A2a (Homo sapiens) (UniProt P29274); assay: Inhibition of human adenosine A2A receptor at 10 uM by radioligand binding assay; in short: as §2
[25] = target: Substance-P receptor (Homo sapiens) (UniProt P25103); assay: Inhibition of human tachykinin NK1 receptor at 10 uM by radioligand binding assay; in short: as §2
Cavia porcellus = organism: Cavia porcellus; assay: Inhibition of guinea pig adenosine transporter at 1 uM by radioligand binding assay; in short: as §2
[26] = In vivo inhibition of LRRK2 in CD rat assessed as reduction in serine 935 phosphorylated LRRK2 in striatum at 3 mg/kg, po and measured after 2 hrs by MSD immunoassay; assay type: functional
In short: (§3)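 Male CD rats (125-150 g) dosed orally with compound suspended in 10% Tween 80 (5 mL/kg) or vehicle, euthanized by CO2 2 h later; striatum dissected, frozen on dry ice; pSer935 LRRK2 measured by MSD immunoassay as pSer935/total LRRK2 ratio, mean ± S.E.M.; one-way ANOVA with Dunnett's post hoc test.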

[27] = In vivo inhibition of LRRK2 in CD rat assessed as reduction in serine 935 phosphorylated LRRK2 in striatum at 10 mg/kg, po and measured after 2 hrs by MSD immunoassay; assay type: functional; in short: as §3
[28] = In vivo inhibition of LRRK2 in CD rat assessed as reduction in serine 935 phosphorylated LRRK2 in striatum at 30 mg/kg, po and measured after 2 hrs by MSD immunoassay; assay type: functional; in short: as §3
[29] = In vivo inhibition of LRRK2 in CD rat assessed as reduction in serine 935 phosphorylated LRRK2 in striatum at 100 mg/kg, po and measured after 2 hrs by MSD immunoassay; assay type: functional; in short: as §3
[30] = Brain to plasma permeability coefficient, Kp in CD rat plasma assessed as unbound fraction at 3 to 100 mg/kg, po and measured after 2 hrs by LC/MS/MS analysis; assay type: ADME, organism-based; details: in vivo, dose 3-100 mg/kg
[31] = Toxicity in CD rat assessed clinical signs of toxicity at 50 to 100 mg/kg, po BID administered for 4 days; assay type: organism-based; details: in vivo, 96 h, dose 50-100 mg/kg, time 4 day
[32] = Toxicity in CD rat assessed micronucleus induction in bone marrow at 50 to 100 mg/kg, po BID administered for 4 days; assay type: organism-based; details: in vivo, 96 h, dose 50-100 mg/kg, time 4 day
[33] = Drug metabolism in rat hepatocytes assessed as (R)-2-(1-(4-amino-5-(trifluoromethyl)pyridin-2-yl)pyrrolidin-3-yl)propan-2-ol metabolite formation compound at 0.3 uM and measured after 120 mins by LC-MS/MS analysis; assay type: ADME, cell-based, Hepatocyte; details: 2 h
[34] = Drug metabolism in human hepatocytes assessed as (R)-2-(1-(4-amino-5-(trifluoromethyl)pyridin-2-yl)pyrrolidin-3-yl)propan-2-ol metabolite formation compound at 0.3 uM and measured after 120 mins by LC-MS/MS analysis; assay type: ADME, cell-based, Hepatocyte; details: 2 h

T1 sequence (Q5S007 whole entry G2019S, the tested form may be a part): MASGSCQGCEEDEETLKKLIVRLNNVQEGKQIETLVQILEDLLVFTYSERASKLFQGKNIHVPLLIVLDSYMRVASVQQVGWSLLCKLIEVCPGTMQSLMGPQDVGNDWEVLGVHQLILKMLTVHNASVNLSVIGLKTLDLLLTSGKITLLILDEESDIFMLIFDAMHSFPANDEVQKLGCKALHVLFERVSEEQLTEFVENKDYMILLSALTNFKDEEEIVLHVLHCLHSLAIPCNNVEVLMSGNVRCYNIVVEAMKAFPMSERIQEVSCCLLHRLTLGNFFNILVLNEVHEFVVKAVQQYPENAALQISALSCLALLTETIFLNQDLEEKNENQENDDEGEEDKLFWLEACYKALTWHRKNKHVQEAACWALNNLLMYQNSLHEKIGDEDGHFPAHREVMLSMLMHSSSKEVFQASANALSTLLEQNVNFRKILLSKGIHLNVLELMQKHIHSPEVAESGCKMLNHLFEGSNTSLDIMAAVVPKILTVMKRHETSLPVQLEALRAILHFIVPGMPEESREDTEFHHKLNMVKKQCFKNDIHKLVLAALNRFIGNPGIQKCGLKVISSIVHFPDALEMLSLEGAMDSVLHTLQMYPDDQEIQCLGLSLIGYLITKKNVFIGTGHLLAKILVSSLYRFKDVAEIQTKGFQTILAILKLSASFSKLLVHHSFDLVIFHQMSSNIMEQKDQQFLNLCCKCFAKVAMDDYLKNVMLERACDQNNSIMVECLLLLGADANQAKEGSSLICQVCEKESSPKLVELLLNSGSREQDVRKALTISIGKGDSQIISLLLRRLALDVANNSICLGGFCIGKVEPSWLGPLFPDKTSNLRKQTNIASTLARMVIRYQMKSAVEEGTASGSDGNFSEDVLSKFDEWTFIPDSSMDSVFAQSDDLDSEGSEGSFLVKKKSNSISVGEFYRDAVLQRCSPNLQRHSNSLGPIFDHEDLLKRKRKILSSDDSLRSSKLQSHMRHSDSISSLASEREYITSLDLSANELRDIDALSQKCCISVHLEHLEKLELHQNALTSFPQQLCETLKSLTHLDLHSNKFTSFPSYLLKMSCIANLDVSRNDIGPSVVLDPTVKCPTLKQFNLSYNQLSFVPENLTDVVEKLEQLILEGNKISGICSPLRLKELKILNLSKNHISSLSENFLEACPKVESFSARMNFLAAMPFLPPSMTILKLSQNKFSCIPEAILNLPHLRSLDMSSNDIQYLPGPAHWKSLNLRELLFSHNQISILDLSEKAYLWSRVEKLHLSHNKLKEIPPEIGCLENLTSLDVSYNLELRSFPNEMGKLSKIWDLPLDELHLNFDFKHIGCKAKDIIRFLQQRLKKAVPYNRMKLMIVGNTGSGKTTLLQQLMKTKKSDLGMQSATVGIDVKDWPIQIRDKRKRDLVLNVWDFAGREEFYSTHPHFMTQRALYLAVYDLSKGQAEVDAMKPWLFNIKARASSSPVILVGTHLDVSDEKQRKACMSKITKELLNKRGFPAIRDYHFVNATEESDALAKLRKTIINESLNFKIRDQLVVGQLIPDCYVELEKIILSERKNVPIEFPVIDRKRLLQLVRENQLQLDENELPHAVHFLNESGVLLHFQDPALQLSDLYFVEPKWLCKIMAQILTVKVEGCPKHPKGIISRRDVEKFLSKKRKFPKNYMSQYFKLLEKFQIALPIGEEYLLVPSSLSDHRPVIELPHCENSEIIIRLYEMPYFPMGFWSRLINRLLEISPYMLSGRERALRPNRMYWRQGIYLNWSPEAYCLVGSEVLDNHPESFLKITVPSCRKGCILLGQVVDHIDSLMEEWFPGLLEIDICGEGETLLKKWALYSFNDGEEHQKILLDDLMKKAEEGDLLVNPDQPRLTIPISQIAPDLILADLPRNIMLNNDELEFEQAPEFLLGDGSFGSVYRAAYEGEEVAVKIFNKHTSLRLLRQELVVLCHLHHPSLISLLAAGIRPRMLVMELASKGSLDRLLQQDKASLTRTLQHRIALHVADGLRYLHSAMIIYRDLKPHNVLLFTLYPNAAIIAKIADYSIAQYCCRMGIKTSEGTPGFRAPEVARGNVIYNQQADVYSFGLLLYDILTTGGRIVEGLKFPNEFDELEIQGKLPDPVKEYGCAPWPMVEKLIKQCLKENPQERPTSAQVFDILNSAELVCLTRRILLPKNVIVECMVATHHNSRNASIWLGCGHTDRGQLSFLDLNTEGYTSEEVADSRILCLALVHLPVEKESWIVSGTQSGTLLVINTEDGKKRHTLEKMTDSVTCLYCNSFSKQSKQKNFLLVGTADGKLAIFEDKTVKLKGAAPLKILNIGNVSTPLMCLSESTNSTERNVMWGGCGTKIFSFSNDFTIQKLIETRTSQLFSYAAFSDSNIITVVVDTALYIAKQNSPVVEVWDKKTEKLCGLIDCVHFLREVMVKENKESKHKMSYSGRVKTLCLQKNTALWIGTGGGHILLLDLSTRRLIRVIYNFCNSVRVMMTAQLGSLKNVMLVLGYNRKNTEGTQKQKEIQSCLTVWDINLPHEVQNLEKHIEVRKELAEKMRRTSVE

IC50 [1]: 0.001 µM
IC50 [2]: 0.0025 µM
IC50 [3]: 0.063 µM
Ratio IC50 (Homo sapiens [4]): 63
Papp at 3 h, 0.1 µM [5]: 35 ×10⁻⁶ cm/s
CL/F [6]: 10 mL/min/kg
CL [7]: 5722 mL/min/kg
MRT [8]: 5.2 h
bioavailability [9]: 16%
CL/F [10]: 15 mL/min/kg
CL [11]: 14531 mL/min/kg
MRT [12]: 3.6 h
bioavailability [13]: 43%
IC50 [19]: 21.8 µM
Selectivity ratio (Homo sapiens [20]): > 100
Selectivity ratio (Homo sapiens [21]): > 100
Selectivity ratio (Homo sapiens [22]): > 100
inhibition [23]: > 50%
inhibition [24]: > 50%
inhibition [25]: > 50%
inhibition (Cavia porcellus): > 50%
Kp [30]: 0.6
Drug metabolism [33]: Metabolite_Detected
Drug metabolism [34]: Metabolite_Detected
Compound: Cn1cc(-c2cccc(C(=O)Nc3cc(N4CC[C@@H](C(C)(C)O)C4)ncc3C(F)(F)F)n2)cn1
Activity [14]: Non-Toxic
Activity [15]: Non-Toxic
Activity [16]: Non-Toxic
IC50 [17]: 7.6 µM
IC50 [18]: 29.9 µM
inhibition in vivo at 3 mg/kg [26]: 2%
inhibition in vivo at 10 mg/kg [27]: 13%
inhibition in vivo at 30 mg/kg [28]: 35%
inhibition in vivo at 100 mg/kg [29]: 56%
Activity [31]: Non-Toxic
Activity [32]: Non-Toxic
